hiPSC survival: hiPSC single-cell survival enhancement; ATPlite luminescence; 100% = ROCK inhibitor wells, 0% = DMSO; survival enhancement, % at 20 µM; actives 0.044% (n = 360,000); in the data active means survival enhancement above about 18%;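 further: cells exposed to compounds for 16 hours before the ATP read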
DAGLB inh: blocks human DAGLB lipase activity; Q8NCG7; HEK293T DAGLB membrane lysate, EnzChek fluorogenic substrate; inhibition, % at 5.17 µM; actives 0.059% (n = 340,000); AID 504411; in the data active means inhibition above about 34%
Target sequence (Q8NCG7 whole entry, looked up): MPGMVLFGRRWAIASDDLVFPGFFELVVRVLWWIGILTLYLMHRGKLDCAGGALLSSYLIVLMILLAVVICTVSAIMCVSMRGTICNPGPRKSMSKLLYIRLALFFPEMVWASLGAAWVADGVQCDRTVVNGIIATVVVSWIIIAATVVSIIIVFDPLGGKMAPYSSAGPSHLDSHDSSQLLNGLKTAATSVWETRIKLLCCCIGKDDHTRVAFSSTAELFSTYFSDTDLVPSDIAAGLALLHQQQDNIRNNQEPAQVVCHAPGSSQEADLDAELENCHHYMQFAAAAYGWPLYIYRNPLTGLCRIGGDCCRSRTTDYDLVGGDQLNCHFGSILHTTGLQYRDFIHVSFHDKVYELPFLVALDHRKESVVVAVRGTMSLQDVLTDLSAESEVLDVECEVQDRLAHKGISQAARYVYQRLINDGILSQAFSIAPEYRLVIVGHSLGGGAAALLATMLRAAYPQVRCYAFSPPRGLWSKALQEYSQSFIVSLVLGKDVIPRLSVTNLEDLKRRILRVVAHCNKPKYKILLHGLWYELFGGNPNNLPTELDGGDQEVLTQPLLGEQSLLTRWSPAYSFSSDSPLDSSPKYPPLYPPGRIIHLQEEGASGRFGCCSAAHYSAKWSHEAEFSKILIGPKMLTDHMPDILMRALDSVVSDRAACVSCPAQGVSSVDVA
APJ ag: activates the human apelin receptor APJ; P35414; activation, % at 20 µM; actives 0.11% (n = 330,000); CHO-K1 APJ PathHunter beta-arrestin, luminescence; 0% DMSO wells, 100% apelin;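 active means activation more than six SD over the plate average, tested at 20 µM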
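Test system: CHO-K1 APJ beta-arrestin complementation cell line | Compound: Single test compound dose, 20 µM final, 1% DMSO | Incubation: Compound 90 min 25 °C, reagent 1 h | Measured by: beta-gal luminescence | Read-out basis: APJ–arrestin association signal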
CXCR6 block: inhibitors of human CXCR6 receptor; CHO-K1 PathHunter CXCR6 beta-arrestin, luminescence; O00574; AID 602244; inhibition, % at 20 µM; actives 0.36% (n = 360,000); in the data active means inhibition above about 34%, passing the limit was not always enough;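 further: antagonist mode with CXCL16 agonist at 10 nM final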
CCR6 antagonist: CCR6 (human) receptor antagonism; inhibition, % at 20 µM; actives 0.49% (n = 340,000); CHO-K1 CCR6 PathHunter beta-arrestin, luminescence, CCL20-stimulated; P51684; AID 493098;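 active means compounds whose inhibition of the agonist-driven luminescence signal at 20 µM reaches about 50%, limit read from the data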;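 further: cells stimulated with CCL20 at 14 nM final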
APJ antagonist: blocks the human apelin receptor APJ | inhibition, % at 20 µM | actives 0.32% (n = 330,000) | CHO-K1 APJ beta-arrestin complementation, luminescence | P35414;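 active means inhibition above about 40% at 20 µM, limit read from the data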;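 further: cells challenged with 10 nM apelin-13 agonist together with compound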
APJ antag conf: APJ receptor antagonism confirmation | shares compounds with APJ antagonist | APJ beta-arrestin recruitment, luminescence, antagonist mode | inhibition, % at 20 µM | actives 66% (n = 950) | AID 2766; in the data active means inhibition above about 50%
Each line names hits and unclear results; the compound was inactive in the other large screens (follow-up assays come after a bar, where shown). In the library only some 0.86% were active in any assay of this set; here they are far more common.

CCOC(=O)C1=NNC(C(=O)c2ccc(C)cc2)C1c1ccc(OC)cc1 (stereo not drawn)	none
CN(C)c1ccc(/C=C/c2ccc3ccccc3[n+]2C)cc1	CXCR6 block 48, CCR6 antagonist 53, APJ antagonist 64 | APJ antag conf 89
O=C(Cc1cccc2ccccc12)NCC(=O)N1CCN(Cc2cccc(C(F)(F)F)c2)CC1	none
CCOC(=O)N1CCN(C(=O)c2ccc3c(=O)n(Cc4ccccc4)c(=S)[nH]c3c2)CC1	none
CC1=NN(c2ccccc2)C(=O)/C1=C/C=C/C=C/N(C)C	CXCR6 block 49, CCR6 antagonist 58, APJ antagonist 65 | APJ antag conf 91
Cc1ccc2c(CC(=O)NCCc3ccc(S(N)(=O)=O)cc3)coc2c1	none
COc1ccc(Cl)c2sc(N(CCN(C)C)C(=O)CCS(=O)(=O)c3ccc(C)cc3)nc12	none
O=C(NC(=S)Nc1cccc(Cl)c1N1CCCCC1)c1ccc2c(c1)OCCO2	APJ antagonist 44 | APJ antag conf inactive
O=C(NN=Cc1c(O)ccc2ccccc12)c1ccc2c(c1)OCO2	none
CCOc1ccc(N=C2C(=O)Nc3ccc(C)c(Br)c32)cc1	CXCR6 block 73, CCR6 antagonist 102, APJ antagonist 79 | APJ antag conf 146
COc1ccc(Cl)cc1NC(=O)c1nnn(CC(=O)Nc2cc(C)cc(C)c2)c1N	none
CCOC(=O)C1=NNC(C(=O)c2ccc(Cl)cc2)C1c1ccccc1 (stereo not drawn)	APJ antagonist 49 | APJ antag conf 75
Cc1csc(N/N=C/c2ccc([N+](=O)[O-])cc2)n1	none
O=C(CCC(=O)c1ccc(F)cc1)NC1CCCN(Cc2ccccc2F)C1 (stereo not drawn)	none
CC1(C(=O)Nc2cnc3ccccc3c2)CCN1C(=O)CC(c1ccccc1)c1ccccc1 (stereo not drawn)	none (no result: DAGLB inh, APJ ag, CCR6 antagonist, APJ antagonist)
COc1cc(/C=N/NC(=O)c2cccc(NC(=O)c3ccccc3C)c2)ccc1O	none
COc1ccc(N2CCOCC2)c(NC(=O)c2ccc3c(c2)OCO3)c1	APJ antagonist 51 | APJ antag conf inactive
NNc1nc(-c2ccccc2)cc(-c2ccc(Br)cc2)n1	APJ antagonist 73 | APJ antag conf 105
COC(=O)CS(=O)(=O)c1nnc([C@H](Cc2ccccc2)NC(=O)OC(C)(C)C)o1	CXCR6 block 56, CCR6 antagonist 77, APJ antagonist 48 | APJ antag conf 73
Cc1ccc(S(=O)(=O)N2CCOCC2)cc1NC(=O)COC(=O)C1=COCCO1	none
COc1ccc(NC(=O)CS(=O)(=O)c2ccc(C)cc2)c(OC)c1	APJ antagonist 110 | APJ antag conf inactive
O=C1N/C(=C\c2ccccc2)C(O)=C1C=NCc1ccccc1	APJ antagonist 45 | APJ antag conf inactive
Cc1cc([N+](=O)[O-])nn1CC(=O)NNC(=S)Nc1ccc([N+](=O)[O-])cc1	APJ antagonist 47 | APJ antag conf 70
CCOc1cccc(-c2cc(NCCc3ccccn3)n3nccc3n2)c1	none (no result: DAGLB inh, APJ ag, CCR6 antagonist, APJ antagonist)
CCOc1ccc(NC(=O)COC(=O)c2cc(C)oc2C)cc1	none
CC1CCC(NC(=O)CSc2nncs2)CC1 (stereo not drawn)	none
C/C(=N\NC(=S)Nc1cccc(C)c1)c1ccccc1	CCR6 antagonist 53, APJ antagonist 44 | APJ antag conf 91
Cc1ccc(CNS(=O)(=O)NCc2cccs2)cc1	none
CCCOC(=O)C1=C(C)NC2=C(C(=O)CCC2)C1c1cccs1 (stereo not drawn)	none
COC(=O)c1ccc(NC(=O)c2cc(-c3ccncc3)nc3ccccc23)cc1	none
COC(=O)C1NN=C(C(=O)c2ccc(Cl)cc2)C1c1ccc(OC)cc1 (stereo not drawn)	CCR6 antagonist 58, APJ antagonist 65 | APJ antag conf 81
CC[C@]1(C(=O)OC)[C@H]2C(=O)N(Cc3ccccc3)C(=O)[C@H]2[C@H]2CN=C(SC)N21	none (no result: APJ ag, APJ antagonist)
COC(=O)C1CC(O)C(O)C(O)C1 (stereo not drawn)	none (no result: APJ ag, APJ antagonist)

Bioassay records deposited in PubChem by several laboratories.
